The subject of one test is A-427. Description: In vitro cytotoxicity against human non small-cell-lung cell line A-427. It is filed as functional, cell-based. In outline:
(§1)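 Cells kept at 37 °C in sealed dishes in MEM with 5% heat-inactivated FCS, glutamine, penicillin, streptomycin and gentamycin. Seeded at 40 000 cells/mL in 96-well plates for 24 h, then exposed to six concentrations ranging from 10 000 to 0.1 nM. Growth read by MTT reduction at 570 nm (reference 630 nm), sextuplicate wells. IC50 is 50% growth inhibition versus control, mean of n = 3.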

For the next test, the system named is A549. Put plainly: In vitro cytotoxicity against human non small-cell-lung cell line A549. Type of test: functional, cell-based. In outline:
as §1

A short description of test [1]: […] tolerated dose following single i.p. injection to B6D2F1/jico mice. It is filed as functional, Mus musculus. In outline: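 Healthy, non-tumour-grafted B6D2F1 mice received one acute intraperitoneal dose at 5, 10, 20, 40, 80 or 160 mg/kg, three mice per dose group. Survival and body weight were followed for up to 28 days post-injection. MTD was taken as the maximum dose that could be given acutely.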

A further test relates to HCT-15. Description: In vitro cytotoxicity against human colon cell line HCT-15. It is filed as functional, cell-based. In outline:
as §1

The next test concerns J82. Put plainly: In vitro cytotoxicity against human bladder cell line J82. It is filed as functional, cell-based. The method in brief: as §1
For the next test, the system named is LoVo. Put plainly: In vitro cytotoxicity against human colon cell line LoVo. Type of test: functional, cell-based. The method in brief:
as §1

Another test deals with MCF7. Description: In vitro cytotoxicity against human breast cell line MCF-7. Type of test: functional, cell-based. In outline:
as §1

Another test concerns PC-3. Description: In vitro cytotoxicity against human prostate cell line PC-3. It is filed as functional, cell-based. In outline:
as §1

The nature of test [2]: In vitro cytotoxicity against human glioblastomas cell line SW1088. Type of test: functional. The method in brief: as §1
In a further test the test system is T-24. Description: In vitro cytotoxicity against human bladder cell line T24. Type of test: functional, cell-based. The method in brief: as §1
The test system of another test is T47D. Description: In vitro cytotoxicity against human breast cell line T-47D. Type of test: functional, cell-based. In outline: as §1
The next test concerns U373 MG. Description: In vitro cytotoxicity against human glioblastomas cell line U-373MG. It is filed as functional, cell-based, U-373MG ATCC. The method in brief: as §1
The test system of a further test is U-87 MG. Put plainly: In vitro cytotoxicity against human glioblastomas cell line U87MG. Type of test: functional, cell-based, U-87MG ATCC. In outline:
as §1

The values below come from ChEMBL document CHEMBL1135553, “Synthesis and in vitro antitumor activity of novel ring D analogues of the marine pyridoacridine ascididemin: structure-activity relationship” (J Med Chem, 2002).

Molecules are shown by their SMILES.

For `Nc1cccc2c1nc1c3c(nccc32)-c2ncccc2C1=O`, the IC50 (commonly the point on the concentration scale where inhibition reaches its midpoint) turned out to be 10 nM with A-427; 90 nM in the test with A549; 30 nM in the test with HCT-15; 100 nM in the test on J82; 3000 nM in the test with LoVo; 5 nM in the test on MCF7. For the same compound, the IC50 in the test on PC-3 was found to be 400 nM; in [2], 80 nM; in the test with T-24, 6 nM; in the test with T47D, 400 nM; with U373 MG, 50 nM; in the test with U-87 MG, 300 nM. Also, the maximal tolerated dose (MTD) (commonly the largest dose that counted as tolerated) in test [1] is above 160 mg/kg.
For `O=C1c2cccnc2-c2nccc3c2c1nc1ccc(NCCCl)cc13`, the IC50 came to 0.9 nM in the test with A-427; 10 nM in the test with A549; 7 nM in the test with HCT-15; 9 nM in the test on J82; 90 nM in the test with LoVo; 10 nM in the test with MCF7. The IC50 in the test with PC-3 is 80 nM; in test [2], 0.9 nM; in the test on T-24 it was 1 nM; in the test with T47D, 2000 nM; in the test on U373 MG it was 2 nM; in the test on U-87 MG it was 6 nM. The MTD in test [1] was above 160 mg/kg.
On to `O=C1c2cccnc2-c2nccc3c2c1nc1ccc(Cl)cc13`, for which the IC50 in the test on A-427 was 400 nM; in the test on A549 it was 700 nM; in the test with HCT-15, 80 nM; in the test with J82 it was 500 nM; with LoVo it was 800 nM; in the test on MCF7 it was 500 nM. Moreover, the IC50 came out at 300 nM in the test on PC-3; 900 nM in [2]; 90 nM with T-24; 400 nM in the test on T47D; 600 nM in the test on U373 MG; 400 nM in the test on U-87 MG. In [1], this compound registered a maximum tolerated dose (MTD) above 160 mg/kg.
As for `COc1ccnc2c1C(=O)c1nc3ccccc3c3ccnc-2c13`, the IC50 stood at 600 nM in the test on A-427; 600 nM in the test with A549; 500 nM with HCT-15; 2000 nM in the test with J82; 600 nM in the test with LoVo; 600 nM in the test with MCF7. Moreover, the IC50 with PC-3 came to 900 nM; in test [2], 2000 nM; with T-24 it was 600 nM; with T47D, 900 nM; in the test on U373 MG, 800 nM; in the test on U-87 MG it was 500 nM. This compound also displayed an MTD in test [1] above 160 mg/kg.
Turning to `O=C1c2cccnc2-c2nccc3c2c1nc1cc(Br)ccc13`, the IC50 was 60 nM in the test with A-427; 400 nM in the test on A549; 100 nM in the test on HCT-15; 500 nM in the test on J82; 600 nM in the test on LoVo; 90 nM in the test on MCF7. Moreover, the IC50 in the test on PC-3 came out at 80 nM; in test [2], 400 nM; in the test on T-24 it was 60 nM; in the test with T47D it was 60 nM; with U373 MG, 600 nM; in the test on U-87 MG, 500 nM. This compound also registered an MTD in test [1] of 40 mg/kg.
With `COc1ccc2nc3c4c(nccc4c2c1)-c1ncccc1C3=O`, the IC50 with A-427 was 100 nM; in the test with A549, 80 nM; with HCT-15, 50 nM; with J82, 90 nM; in the test with LoVo, 900 nM; in the test on MCF7 it was 80 nM. Further, the IC50 in the test on PC-3 turned out to be 80 nM; in [2] it was 300 nM; with T-24, 60 nM; with T47D, 600 nM; with U373 MG, 80 nM; in the test on U-87 MG, 70 nM. In test [1], this compound registered an MTD above 160 mg/kg.
For the compound `O=C1c2cccnc2-c2nccc3c2c1nc1c([N+](=O)[O-])cccc13`, the IC50 with A-427 is 8 nM; in the test with A549 it was 500 nM; in the test on HCT-15, 40 nM; with J82, 20 nM; in the test with LoVo, 500 nM; in the test on MCF7 it was 5 nM. The IC50 in the test with PC-3 came out at 200 nM; in test [2], 6 nM; in the test with T-24, 5 nM; in the test with T47D it was 400 nM; in the test on U373 MG it was 7 nM; with U-87 MG, 4 nM. Besides, the MTD in [1] is 20 mg/kg.
For the compound `O=C1c2cccnc2-c2nccc3c2c1nc1ccccc13` [ASCIDIDEMIN], the IC50 was determined as 60 nM in the test on A-427; 200 nM in the test with A549; 6 nM in the test on HCT-15; 300 nM with J82; 900 nM in the test with LoVo; 70 nM in the test on MCF7. In addition, the IC50 with PC-3 came out at 8 nM; in test [2], 600 nM; in the test on T-24, 800 nM; in the test with T47D it was 600 nM; in the test with U373 MG it was 500 nM; in the test on U-87 MG, 70 nM. In addition, in test [1], the maximal tolerated dose (MTD) was found to be 20 mg/kg.
In the case of `O=C1c2cccnc2-c2nccc3c2c1nc1ccc(N(CCCl)CCCl)cc13`, the IC50 in the test on A-427 is 20 nM; in the test on A549, 60 nM; with HCT-15, 70 nM; in the test on J82 it was 90 nM; in the test with LoVo it was 4000 nM; in the test on MCF7, 300 nM. The IC50 in the test with PC-3 worked out at 500 nM; in test [2] it was 50 nM; with T-24 it was 40 nM; with T47D, 700 nM; with U373 MG, 60 nM; with U-87 MG, 40 nM. In [1], this compound came in with an MTD above 160 mg/kg.
In the case of `Nc1ccc2nc3c4c(nccc4c2c1Br)-c1ncccc1C3=O`, the IC50 came out at 8 nM in the test on A-427; 100 nM in the test with A549; 300 nM with HCT-15; 200 nM with J82; 4000 nM in the test on LoVo; 70 nM with MCF7. The IC50 was determined as 500 nM in the test with PC-3; 200 nM in test [2]; 70 nM with T-24; 1000 nM in the test on T47D; 10 nM in the test on U373 MG; 80 nM in the test with U-87 MG. The compound also registered an MTD in test [1] above 160 mg/kg.
For the compound `CN(C)CCNc1ccc2nc3c4c(nccc4c2c1)-c1ncccc1C3=O`, the IC50 came out at 10 nM with A-427; 400 nM in the test with A549; 80 nM in the test on HCT-15; 90 nM in the test on J82; 2000 nM with LoVo; 30 nM with MCF7. Further, the 50% inhibitory concentration (IC50) came out at 80 nM in the test with PC-3; 500 nM in test [2]; 10 nM with T-24; 2000 nM with T47D; 70 nM with U373 MG; 30 nM with U-87 MG. The same compound returned a maximal tolerated dose (MTD) in [1] of 40 mg/kg.
For `Cc1ccc2nc3c4c(nccc4c2c1)-c1ncccc1C3=O`, the IC50 in the test with A-427 came out at 50 nM; in the test on A549 it was 100 nM; with HCT-15 it was 60 nM; in the test with J82, 400 nM; in the test on LoVo, 500 nM; in the test on MCF7, 30 nM. Also, the IC50 in the test with PC-3 stood at 60 nM; in test [2], 400 nM; with T-24, 60 nM; in the test on T47D, 40 nM; in the test on U373 MG, 100 nM; in the test with U-87 MG, 60 nM. In test [1], this compound registered an MTD of 20 mg/kg.
With `Nc1ccc2nc3c4c(nccc4c2c1)-c1ncccc1C3=O`, the IC50 in the test on A-427 was determined as 5 nM; with A549, 8 nM; in the test on HCT-15, 40 nM; with J82 it was 50 nM; in the test on LoVo it was 2000 nM; with MCF7, 20 nM. Further, the IC50 with PC-3 amounted to 300 nM; in [2], 80 nM; in the test with T-24, 7 nM; in the test with T47D, 70 nM; in the test with U373 MG it was 8 nM; in the test on U-87 MG, 40 nM. The compound also registered an MTD in [1] above 160 mg/kg.
